In brackets after ≈: the same amount, converted by molar mass.
Columns and labels:
Staphylococcus aureus [1] = assay: Antibacterial activity against Staphylococcus aureus ATCC 29213 without plasmid; type: functional
Staphylococcus aureus [2] = assay: Antibacterial activity against Staphylococcus aureus ATCC 29213 carrying plasmid expressing wild type GyrB; type: functional
Staphylococcus aureus [3] = assay: Antibacterial activity against Staphylococcus aureus ATCC 29213 carrying plasmid expressing GyrB T173N mutant; type: functional
Staphylococcus aureus [4] = assay: Antibacterial activity against Staphylococcus aureus ATCC 29213 carrying plasmid expressing GyrB T173I mutant; type: functional
Staphylococcus aureus [5] = assay: Antibacterial activity against Staphylococcus aureus ATCC 29213 carrying plasmid expressing GyrB R144I mutant; type: functional
Staphylococcus aureus [6] = assay: Antibacterial activity against Staphylococcus aureus ATCC 29213 with GyrB T173N mutation without plasmid; type: functional
Staphylococcus aureus [7] = assay: Antibacterial activity against Staphylococcus aureus ATCC 29213 with GyrB T173I mutation without plasmid; type: functional
Staphylococcus aureus [8] = assay: Antibacterial activity against Staphylococcus aureus ATCC 29213 with GyrB R144I mutation without plasmid; type: functional
Staphylococcus aureus [9] = assay: Inhibition of DNA synthesis in Staphylococcus aureus ATCC 29213 assessed as [3H]thymidine incorporation; type: functional
Outline: (§1)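 Log-phase cells exposed in duplicate to compound at 5x MIC; labelled-precursor uptake measured over 15 min, stopped with 10% trichloroacetic acid. Incorporation expressed as percent of untreated control (taken as 100%).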

Staphylococcus aureus [10] = assay: Inhibition of RNA synthesis in Staphylococcus aureus ATCC 29213 assessed as [3H]uridine incorporation; type: functional; outline: as §1
Staphylococcus aureus [11] = assay: Inhibition of protein synthesis in Staphylococcus aureus ATCC 29213 assessed as [3H]aminoacid incorporation; type: functional
Escherichia coli = assay: Reduction in steady-state levels of supercoiled pUC18 in Escherichia coli CAG12184 tolC mutant; type: functional, organism-based
Outline: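 Cells carrying pUC18 grown at 37°C in caMHB with 100 µg/ml ampicillin to OD600 0.5, then exposed 1 h at 37°C with shaking to a twofold dilution series spanning the MIC. Plasmid isolated, concentrated, run on 1% TBE-agarose alongside supercoiled markers for 16 h, stained with ethidium bromide.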

Staphylococcus aureus [12] = assay: Antibacterial activity against Staphylococcus aureus ATCC 29213 after 18 to 20 hrs; type: functional
Outline: (§2)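 MICs followed CLSI guidelines. Strains were grown overnight at 35°C on solid medium. Inocula were prepared with a Prompt system. Compounds were serially diluted twofold in 100% DMSO at 200x and diluted 1:200 into medium, for a final 0.5% DMSO. Plates were incubated at 35°C for 18 to 20 h and read visually. A twofold MIC variation was taken as assay error.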

Staphylococcus aureus [13] = assay: Antibacterial activity against Staphylococcus aureus ATCC 29213 with GyrB T173N mutation after 18 to 20 hrs; type: functional; outline: as §2
Staphylococcus aureus [14] = assay: Antibacterial activity against Staphylococcus aureus ATCC 29213 with GyrB T173I mutation after 18 to 20 hrs; type: functional; outline: as §2
Staphylococcus aureus [15] = assay: Antibacterial activity against novobiocin-resistant Staphylococcus aureus ATCC 29213 with GyrB R144I mutation after 18 to 20 hrs; type: functional; outline: as §2
Staphylococcus aureus [16] = assay: Antibacterial activity against Staphylococcus aureus ATCC 29213 with GyrB T173N and GrlB T166A mutation after 18 to 20 hrs; type: functional; outline: as §2
Staphylococcus aureus [17] = assay: Antibacterial activity against Staphylococcus aureus ATCC 29213 with GyrB T173I and GrlB T166A mutation after 18 to 20 hrs; type: functional; outline: as §2
Streptococcus pneumoniae [18] = assay: Antibacterial activity against Streptococcus pneumoniae ATCC BAA-255 after 18 to 20 hrs; type: functional; outline: as §2
Streptococcus pneumoniae [19] = assay: Antibacterial activity against novobiocin-resistant Streptococcus pneumoniae ATCC BAA-255 with GyrB S127L mutation after 18 to 20 hrs; type: functional; outline: as §2
Streptococcus pneumoniae [20] = assay: Antibacterial activity against Streptococcus pneumoniae ATCC BAA-255 with ParE T172A mutation after 18 to 20 hrs; type: functional; outline: as §2
Streptococcus pneumoniae [21] = assay: Antibacterial activity against Streptococcus pneumoniae ATCC BAA-255 with ParE T172I mutation after 18 to 20 hrs; type: functional; outline: as §2
Streptococcus pneumoniae [22] = assay: Antibacterial activity against Streptococcus pneumoniae ATCC BAA-255 with GyrB T172A and ParE T172A mutation after 18 to 20 hrs; type: functional; outline: as §2
Enterococcus faecalis [23] = assay: Antibacterial activity against Enterococcus faecalis ATCC 29212 after 18 to 20 hrs; type: functional; outline: as §2
Enterococcus faecalis [24] = assay: Antibacterial activity against Enterococcus faecalis ATCC 29212 with ParE T169A mutation after 18 to 20 hrs; type: functional; outline: as §2
Enterococcus faecalis [25] = assay: Antibacterial activity against Enterococcus faecalis ATCC 29212 with GyrB T167A mutation after 18 to 20 hrs; type: functional; outline: as §2
Enterococcus faecalis [26] = assay: Antibacterial activity against Enterococcus faecalis ATCC 29212 with GyrB T167I mutation after 18 to 20 hrs; type: functional; outline: as §2
Enterococcus faecalis [27] = assay: Antibacterial activity against Enterococcus faecalis ATCC 29212 with GyrB T167I and ParE T169A mutation after 18 to 20 hrs; type: functional; outline: as §2
Enterococcus faecalis [28] = assay: Antibacterial activity against Enterococcus faecalis ATCC 29212 with GyrB T167A and ParE T169A mutation after 18 to 20 hrs; type: functional; outline: as §2
Haemophilus influenzae [29] = assay: Antibacterial activity against Haemophilus influenzae ATCC 51907 after 18 to 20 hrs; type: functional; outline: as §2
Haemophilus influenzae [30] = assay: Antibacterial activity against novobiocin-resistant Haemophilus influenzae ATCC 51907 with GyrB R140C mutation after 18 to 20 hrs; type: functional; outline: as §2
Haemophilus influenzae [31] = assay: Antibacterial activity against novobiocin-resistant Haemophilus influenzae ATCC 51907 with GyrB R140H mutation after 18 to 20 hrs; type: functional; outline: as §2
Haemophilus influenzae [32] = assay: Antibacterial activity against novobiocin-resistant Haemophilus influenzae ATCC 51907 with GyrB R140L mutation after 18 to 20 hrs; type: functional; outline: as §2
Haemophilus influenzae [33] = assay: Antibacterial activity against Haemophilus influenzae ATCC 51907 with GyrB T169I mutation after 18 to 20 hrs; type: functional; outline: as §2

Row | Compound | MIC (Staphylococcus aureus [1]) [µg/mL] | MIC (Staphylococcus aureus [2]) [µg/mL] | MIC (Staphylococcus aureus [3]) [µg/mL] | MIC (Staphylococcus aureus [4]) [µg/mL] | MIC (Staphylococcus aureus [5]) [µg/mL] | MIC (Staphylococcus aureus [6]) [µg/mL] | MIC (Staphylococcus aureus [7]) [µg/mL] | MIC (Staphylococcus aureus [8]) [µg/mL] | Activity (Escherichia coli) | MIC (Staphylococcus aureus [12]) [µg/mL] | MIC (Staphylococcus aureus [13]) [µg/mL] | MIC (Staphylococcus aureus [14]) [µg/mL] | MIC (Staphylococcus aureus [15]) [µg/mL] | MIC (Staphylococcus aureus [16]) [µg/mL] | MIC (Staphylococcus aureus [17]) [µg/mL] | MIC (Streptococcus pneumoniae [18]) [µg/mL] | MIC (Streptococcus pneumoniae [19]) [µg/mL] | MIC (Streptococcus pneumoniae [20]) [µg/mL] | MIC (Streptococcus pneumoniae [21]) [µg/mL] | MIC (Streptococcus pneumoniae [22]) [µg/mL] | also measured
1 | CCNC(=O)Nc1nc2cc(-c3cnc(OC)nc3)c(OC)cc2[nH]1 | 2 (≈ 5.84 µM) | 2 (≈ 5.84 µM) | 8 (≈ 23.4 µM) | 8 (≈ 23.4 µM) | 2 (≈ 5.84 µM) | 8 (≈ 23.4 µM) | 8 (≈ 23.4 µM) | 2 (≈ 5.84 µM) | Dose-dependent effect | 2 (≈ 5.84 µM) | 16 (≈ 46.7 µM) | 16 (≈ 46.7 µM) | 4 (≈ 11.7 µM) | > 64 | > 64 | 0.5 (≈ 1.46 µM) | 0.5 (≈ 1.46 µM) | 8 (≈ 23.4 µM) | 4 (≈ 11.7 µM) | 64 (≈ 187 µM) | Inhibition (Staphylococcus aureus [9]): 80%; Inhibition (Staphylococcus aureus [10]): 20%; Inhibition (Staphylococcus aureus [11]): 20%; MIC (Enterococcus faecalis [23]): 1 µg/mL (≈ 2.92 µM); MIC (Enterococcus faecalis [24]): 8 µg/mL (≈ 23.4 µM); MIC (Enterococcus faecalis [25]): 0.5 µg/mL (≈ 1.46 µM); MIC (Enterococcus faecalis [26]): 1 µg/mL (≈ 2.92 µM); MIC (Enterococcus faecalis [27]): > 64 µg/mL; MIC (Enterococcus faecalis [28]): > 64 µg/mL; MIC (Haemophilus influenzae [29]): 4 µg/mL (≈ 11.7 µM); MIC (Haemophilus influenzae [30]): 2 µg/mL (≈ 5.84 µM); MIC (Haemophilus influenzae [31]): 2 µg/mL (≈ 5.84 µM); MIC (Haemophilus influenzae [32]): 4 µg/mL (≈ 11.7 µM); MIC (Haemophilus influenzae [33]): > 64 µg/mL
2 | CCNC(=O)Nc1nc2cc(-c3cccnc3)cc(-c3ncccc3F)c2[nH]1 | 0.06 (≈ 0.159 µM) | 0.06 (≈ 0.159 µM) | 0.25 (≈ 0.664 µM) | 0.13 (≈ 0.345 µM) | 0.06 (≈ 0.159 µM) | 0.25 (≈ 0.664 µM) | 0.25 (≈ 0.664 µM) | 0.06 (≈ 0.159 µM) | Dose-dependent effect | 0.03 (≈ 0.0797 µM) | 0.5 (≈ 1.33 µM) | 0.5 (≈ 1.33 µM) | 0.06 (≈ 0.159 µM) | > 8 | 4 (≈ 10.6 µM) | 0.004 (≈ 0.0106 µM) | 0.002 (≈ 0.00531 µM) | 0.016 (≈ 0.0425 µM) | 0.016 (≈ 0.0425 µM) | 0.25 (≈ 0.664 µM) | MIC (Enterococcus faecalis [23]): 0.032 µg/mL (≈ 0.085 µM); MIC (Enterococcus faecalis [24]): 0.064 µg/mL (≈ 0.17 µM); MIC (Enterococcus faecalis [25]): 0.032 µg/mL (≈ 0.085 µM); MIC (Enterococcus faecalis [26]): 0.064 µg/mL (≈ 0.17 µM); MIC (Enterococcus faecalis [27]): 1 µg/mL (≈ 2.66 µM); MIC (Enterococcus faecalis [28]): 0.5 µg/mL (≈ 1.33 µM); MIC (Haemophilus influenzae [29]): 1 µg/mL (≈ 2.66 µM); MIC (Haemophilus influenzae [30]): 1 µg/mL (≈ 2.66 µM); MIC (Haemophilus influenzae [31]): 1 µg/mL (≈ 2.66 µM); MIC (Haemophilus influenzae [32]): 1 µg/mL (≈ 2.66 µM); MIC (Haemophilus influenzae [33]): > 64 µg/mL
